Results from ChEMBL document CHEMBL2150955, “Design, synthesis and evaluation of N-(substituted benzothiazol-2-yl)amides as anticonvulsant and neuroprotective” (Eur J Med Chem, 2012).
The source made the active and inactive calls. The calls are words filed in the database; no cut-off is given here.

How the values were obtained:
[1] = test system: Mus musculus; experiment: CNS depressant activity in mouse assessed as immobility time at 100 mg/kg, ip measured 60 mins post dose by porsolt's swimming pool test; type: organism-based; design: dose 100 mg/kg, route intraperitoneal; details: in vivo, 1 h
How it was run: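 Behavioral depression was measured by Porsolt's swim test in albino mice of either sex. Immobility time (s) was recorded 24 h before as the control and again 60 min after treatment. Values are mean ± SEM of six mice, compared with Student's t test.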

[2] = test system: Mus musculus; experiment: Anticonvulsant activity in mouse assessed as protection against subcutaneous pentylenetetrazol-induced seizures at 300 mg/kg, ip after 0.5 hrs; type: functional, organism-based; design: dose 300 mg/kg
How it was run: (§1)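 Albino mice of either sex (25-30 g), housed under standard conditions with free access to pellet diet and water. Compounds given at 30, 100 and 300 mg/kg (n = 6). MES and scPTZ seizures were read at 0.5 h and 4 h. The value recorded is the minimum dose protecting half or more of the mice; 300 mg/kg is the maximum dose.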

[3] = test system: Mus musculus; experiment: Neurotoxicity in mouse assessed as minimal motor impairment at 300 mg/kg, ip after 0.5 hrs by rotarod test; type: toxicity, organism-based; design: dose 300 mg/kg, route intraperitoneal; details: in vivo
How it was run: (§2)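 Albino mice of either sex (25-30 g) received 30, 100 or 300 mg/kg (n = 6). Neurological deficit was assessed on the rotarod at 0.5 h and 4 h. The value recorded is the minimum dose producing neurotoxicity in half or more of the mice; 300 mg/kg is the maximum dose.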

[4] = test system: Mus musculus; experiment: Anticonvulsant activity in ip dosed mouse assessed as compound concentration causing protection against subcutaneous pentylenetetrazol-induced seizures in half or more test animals after 4 hrs; type: functional; details: read-out: MED; how it was run: as §1
[5] = test system: Mus musculus; experiment: Anticonvulsant activity in mouse assessed as protection against maximal electroshock-induced seizures at 300 mg/kg, ip after 0.5 hrs; type: functional, organism-based; design: dose 300 mg/kg; how it was run: as §1
[6] = test system: Mus musculus; experiment: Anticonvulsant activity in ip dosed mouse assessed as compound concentration causing protection against maximal electroshock-induced seizures in half or more test animals after 4 hrs; type: functional; details: read-out: MED; how it was run: as §1
[7] = test system: Mus musculus; experiment: Neurotoxicity in mouse assessed as minimal motor impairment at 300 mg/kg, ip after 4 hrs by rotarod test; type: toxicity, organism-based; design: dose 300 mg/kg, route intraperitoneal; details: in vivo; how it was run: as §2
[8] = test system: Mus musculus; experiment: Anticonvulsant activity in ip dosed mouse assessed as compound concentration causing protection against maximal electroshock-induced seizures in half or more test animals after 0.5 hrs; type: functional; details: read-out: MED; how it was run: as §1
[9] = test system: Mus musculus; experiment: Anticonvulsant activity in mouse assessed as protection against maximal electroshock-induced seizures at 300 mg/kg, ip after 4 hrs; type: functional, organism-based; design: dose 300 mg/kg; how it was run: as §1
[10] = test system: Mus musculus; experiment: Anticonvulsant activity in mouse assessed as protection against subcutaneous pentylenetetrazol-induced seizures at 300 mg/kg, ip after 4 hrs; type: functional, organism-based; design: dose 300 mg/kg; how it was run: as §1
[11] = test system: Mus musculus; experiment: Neurotoxicity in ip dosed mouse assessed as minimal motor impairment after 0.5 hrs by rotarod test; type: toxicity, organism-based; details: in vivo; how it was run: as §2
[12] = test system: Mus musculus; experiment: Neurotoxicity in ip dosed mouse assessed as minimal motor impairment after 4 hrs by rotarod test; type: toxicity, organism-based; details: in vivo; how it was run: as §2
[13] = test system: Mus musculus; experiment: Neuroprotective activity in acrylamide-intoxicated mouse assessed as reduction in brain malonaldehyde level at 50 mg/kg, ip dosed 3 days/week for 3 weeks administered 10 mins before acrylamide challenge by TBARS detection assay; type: functional, organism-based; design: dose 50 mg/kg
How it was run: (§3)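 Mice were given acrylamide to induce brain degeneration, with compound administered 10 min before the acrylamide. Brain MDA (lipid peroxidation) and LDH activity were measured against controls. Values are mean ± SEM of six animals, compared with Student's t test.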

[14] = test system: Mus musculus; experiment: Neuroprotective activity in acrylamide-intoxicated mouse assessed as reduction in brain LDH level at 50 mg/kg, ip dosed 3 days/week for 3 weeks administered 10 mins before acrylamide challenge by spectrophotometry; type: functional, organism-based; design: dose 50 mg/kg; how it was run: as §3
[15] = test system: Mus musculus; experiment: Anticonvulsant activity in ip dosed mouse assessed as compound concentration causing protection against subcutaneous pentylenetetrazol-induced seizures in half or more test animals after 0.5 hrs; type: functional; details: read-out: MED; how it was run: as §1
[16] = test system: Mus musculus; experiment: Hepatotoxicity in mouse assessed as effect on SGOT level at 30 mg/kg, po after 2 weeks relative to control; type: toxicity, organism-based; design: dose 30 mg/kg, route oral; details: in vivo, 336 h
How it was run: (§4)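 Serum SGOT, SGPT, alkaline phosphatase, total albumin and total protein were measured in treated mice against controls (n = 6). Data were analysed by ANOVA followed by Student's t test.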

[17] = test system: Mus musculus; experiment: Hepatotoxicity in mouse assessed as effect on SGPT level at 30 mg/kg/day, po dosed for 2 weeks relative to control; type: toxicity, organism-based; design: route oral; details: in vivo, 336 h; how it was run: as §4
[18] = test system: Mus musculus; experiment: Hepatotoxicity in mouse assessed as effect on alkaline phosphatase level at 30 mg/kg/day, po dosed for 2 weeks relative to control; type: toxicity, organism-based; design: route oral; details: in vivo, 336 h; how it was run: as §4
[19] = test system: Mus musculus; experiment: Hepatotoxicity in mouse assessed as effect on total albumin level at 30 mg/kg/day, po dosed for 2 weeks relative to control; type: toxicity, organism-based; design: route oral; details: in vivo, 336 h; how it was run: as §4
[20] = test system: Mus musculus; experiment: Hepatotoxicity in mouse assessed as effect on total protein level at 30 mg/kg/day, po dosed for 2 weeks relative to control; type: toxicity, organism-based; design: route oral; details: in vivo, 336 h; how it was run: as §4
[21] = test system: Mus musculus; experiment: Anticonvulsant activity in ip mouse assessed as protection against subcutaneous pentylenetetrazol-induced seizures; type: functional
How it was run: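 This is the Phase II quantitation in albino mice of either sex (25-30 g). […] TD50 came from the rotarod test, read 30 min after dosing. The protective index is TD50/ED50.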

[22] = test system: Mus musculus; experiment: Anticonvulsant activity in ip dosed mouse assessed as protection against maximal electroshock-induced seizures; type: functional

Compound	Time [1]	Activity [2]	Activity [3]	minimal effective dose [4]	Activity [5]	minimal effective dose [6]	Activity [7]	minimal effective dose [8]	Activity [10]	MTC [11]	MTC [12]	further results
O=C(Nc1nc2ccc(Cl)cc2s1)c1ccccc1C(=O)c1ccccc1	157 s	inactive	Non-toxic	300 mg/kg	inactive	100 mg/kg	Non-toxic					
O=C(Nc1nc2ccc([N+](=O)[O-])cc2s1)c1ccccc1C(=O)c1ccccc1	154.3 s	inactive						300 mg/kg	inactive	300 mg/kg	300 mg/kg	Activity [9]: inactive
O=C(CCC(=O)c1ccccc1)Nc1nc2ccc(Cl)cc2s1	134.5 s		Non-toxic	300 mg/kg		300 mg/kg	Non-toxic	300 mg/kg				Activity [13]: Active; Activity [14]: Active; minimal effective dose [15]: 300 mg/kg; Activity [16]: Non-toxic; Activity [17]: Non-toxic; Activity [18]: Non-toxic; Activity [19]: Non-toxic; Activity [20]: Non-toxic
O=C(CCC(=O)c1ccccc1)Nc1nc2cc(Cl)c(F)cc2s1	146.6 s	inactive	Non-toxic			300 mg/kg	Non-toxic	300 mg/kg	inactive			
Cc1ccc2nc(NC(=O)CCC(=O)c3ccccc3)sc2c1	130 s		Non-toxic	300 mg/kg		100 mg/kg	Non-toxic	100 mg/kg				Activity [13]: Active; Activity [14]: Active; minimal effective dose [15]: 300 mg/kg; Activity [16]: Non-toxic; Activity [17]: Non-toxic; Activity [18]: Non-toxic; Activity [19]: Non-toxic; Activity [20]: Toxic
O=C1NC(=O)C(c2ccccc2)(c2ccccc2)N1 [PHENYTOIN]		inactive				30 mg/kg		30 mg/kg	inactive	100 mg/kg	100 mg/kg	ED50 [21]: > 300 mg/kg
O=C(Nc1nc2ccc(Br)cc2s1)c1ccccc1C(=O)c1ccccc1	179.1 s	inactive						300 mg/kg	inactive	300 mg/kg	300 mg/kg	Activity [9]: inactive
O=C(Nc1nc2ccc(F)cc2s1)c1ccccc1C(=O)c1ccccc1	147.3 s	inactive		300 mg/kg	inactive	100 mg/kg				300 mg/kg	300 mg/kg	
O=C(CCC(=O)c1ccccc1)Nc1nc2ccc(F)cc2s1	160 s	inactive	Non-toxic		inactive	300 mg/kg	Non-toxic		inactive			
O=C(CCC(=O)c1ccccc1)Nc1nc2ccc([N+](=O)[O-])cc2s1	166.1 s	inactive	Non-toxic					300 mg/kg	inactive		300 mg/kg	Activity [9]: inactive
NC(=O)N1c2ccccc2C=Cc2ccccc21 [CARBAMAZEPINE]	179.5 s			300 mg/kg		100 mg/kg		30 mg/kg		100 mg/kg	300 mg/kg	ED50 [22]: 8.8 mg/kg; minimal effective dose [15]: 100 mg/kg; ED50 [21]: > 100 mg/kg
O=C(CCC(=O)c1ccccc1)Nc1nc2ccc(Br)cc2s1	162 s	inactive	Non-toxic		inactive	300 mg/kg			inactive		300 mg/kg	
CCCC(CCC)C(=O)[O-].[Na+] [VALPROATE SODIUM]												ED50 [21]: 149 mg/kg
CC(=O)c1ccc2nc(NC(=O)CCC(=O)c3ccccc3)sc2c1	168.3 s	inactive	Non-toxic	300 mg/kg	inactive	100 mg/kg	Non-toxic					
O=C(Nc1nc2cc(Cl)c(F)cc2s1)c1ccccc1C(=O)c1ccccc1	158.1 s	inactive				300 mg/kg		300 mg/kg	inactive	300 mg/kg	300 mg/kg	
COc1ccc2nc(NC(=O)c3ccccc3C(=O)c3ccccc3)sc2c1	177 s		Non-toxic	300 mg/kg	inactive	100 mg/kg	Non-toxic					minimal effective dose [15]: 300 mg/kg
Cc1ccc2nc(NC(=O)c3ccccc3C(=O)c3ccccc3)sc2c1	180 s		Non-toxic				Non-toxic	300 mg/kg	inactive			Activity [9]: inactive; minimal effective dose [15]: 300 mg/kg
CC(=O)c1ccc2nc(NC(=O)c3ccccc3C(=O)c3ccccc3)sc2c1	172.3 s	inactive	Non-toxic	300 mg/kg	inactive	300 mg/kg	Non-toxic					
